Measurements published in ChEMBL document CHEMBL1938286, “A concise synthesis of viscolin, and its anti-inflammatory effects through the suppression of iNOS, COX-2, ERK phosphorylation and proinflammatory cytokines expressions” (Eur J Med Chem, 2012).
Calls of active or inactive are those of the source. No cut-off for these calls is given here.

What was measured:
Mus musculus [1] = test: Down regulation of COX-2 protein expression in carrageenan-stimulated ICR mouse at 10 mg/kg, ip measured after 5 hrs by Western blot analysis; assay type: functional; conditions: route intraperitoneal
Procedure, shortened: (§1)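 Male ICR mice (18–25 g, n = 6 per group) received intraplantar carrageenan. Paw tissue was taken 5 h after carrageenan. Lysates were made in RIPA buffer and 30 µg protein run on SDS-PAGE/PVDF immunoblot with ECL detection. Band intensities were quantified relative to the carrageenan-alone group across three independent experiments.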

Mus musculus [2] = test: Antiinflammatory activity in ICR mouse assessed as inhibition of carrageenan-induced hind paw edema at 10 mg/kg, ip measured after 4 hrs; assay type: functional, organism-based; set-up: dose 10 mg/kg
Mus musculus [3] = test: Antioxidant activity in carrageenan-stimulated ICR mouse assessed as increase in GPx activity at 10 mg/kg, ip measured after 5 hrs; assay type: functional; conditions: route intraperitoneal
Procedure, shortened: (§2)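 Male ICR mice (n = 6 per group) received the drug 30 min before intraplantar carrageenan, and paw tissue was taken at the 5th hr. Total SOD was measured by inhibition of cytochrome c reduction, CAT by Aebi's method, and cytosolic GPx by Paglia–Valentine. Activities are in U/mg protein, given as mean ± SEM.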

Mus musculus [4] = test: Down regulation of iNOS protein expression in carrageenan-stimulated ICR mouse at 10 mg/kg, ip measured after 5 hrs by Western blot analysis; assay type: functional; conditions: route intraperitoneal; procedure, shortened: as §1
Mus musculus [5] = test: Antioxidant activity in carrageenan-stimulated ICR mouse assessed as increase in CAT activity at 10 mg/kg, ip measured after 5 hrs; assay type: functional; conditions: route intraperitoneal; procedure, shortened: as §2
Mus musculus [6] = test: Antiinflammatory activity in ICR mouse assessed as decrease in carrageenan-induced serum NO level at 10 mg/kg, ip measured after 5 hrs; assay type: functional, organism-based; set-up: dose 10 mg/kg
Procedure, shortened: (§3)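 Male ICR mice (18–25 g, n = 6 per group). Carrageenan was injected intraplantar into the paw, with drug given 30 min beforehand. Serum was collected at the 5th hr. Nitrite was measured colorimetrically by Griess reaction, and TNF-α by commercial ELISA. Data are mean ± SEM.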

Mus musculus [7] = test: Antiinflammatory activity in ICR mouse assessed as inhibition of carrageenan-induced hind paw edema at 10 mg/kg, ip; assay type: functional, organism-based; set-up: dose 10 mg/kg
Mus musculus [8] = test: Antiinflammatory activity in ICR mouse assessed as decrease in carrageenan-induced serum TNFalpha level at 10 mg/kg, ip measured after 5 hrs; assay type: functional, organism-based; set-up: dose 10 mg/kg; procedure, shortened: as §3
Mus musculus [9] = test: Antiinflammatory activity in ICR mouse assessed as decrease in carrageenan-induced MDA level at 10 mg/kg, ip measured after 5 hrs; assay type: functional, organism-based; set-up: dose 10 mg/kg
Procedure, shortened: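 Male ICR mice (n = 6 per group) were dosed 30 min before intraplantar carrageenan. MDA in the edematous paw tissue was determined at the 5th hr after carrageenan.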

Mus musculus [10] = test: Antiinflammatory activity in carrageenan-stimulated ICR mouse assessed as reduction in COX2 immunoreactive cells at 8 mg/kg, ip measured after 5 hrs; assay type: functional, organism-based; set-up: dose 8 mg/kg
Mus musculus [11] = test: Antiinflammatory activity in carrageenan-stimulated ICR mouse assessed as decrease in neutrophil number at 8 mg/kg, ip measured after 5 hrs; assay type: functional, organism-based; set-up: dose 8 mg/kg
Procedure, shortened: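 Male ICR mice were dosed 30 min before intraplantar carrageenan, and paw biopsies were taken 5 h later. Tissue was fixed in Dietric solution for 1 week at room temperature, dehydrated in graded ethanol and paraffin-embedded. 7-thickness sections were stained with hematoxylin–eosin or Van Gieson and examined by light microscopy.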

Mus musculus [12] = test: Antiinflammatory activity in carrageenan-stimulated ICR mouse assessed as reduction in iNOS immunoreactive cells at 8 mg/kg, ip measured after 5 hrs; assay type: functional, organism-based; set-up: dose 8 mg/kg
Mus musculus [13] = test: Antioxidant activity in carrageenan-stimulated ICR mouse assessed as increase in SOD activity at 10 mg/kg, ip measured after 5 hrs; assay type: functional; conditions: route intraperitoneal; procedure, shortened: as §2

COc1ccc2c(c1)c(CC(=O)O)c(C)n2C(=O)c1ccc(Cl)cc1 [INDOMETHACIN]
Activity (Mus musculus [1]): 73.1%
Activity (Mus musculus [2]): Active
Activity (Mus musculus [3]): 10.45 U/mg
Activity (Mus musculus [4]): 69.1%
Activity (Mus musculus [5]): 4.65 U/mg
Activity (Mus musculus [6]): Active
Activity (Mus musculus [7]): Active
Activity (Mus musculus [8]): Active
Activity (Mus musculus [9]): Active
Activity (Mus musculus [10]): Active
Activity (Mus musculus [11]): Active
Activity (Mus musculus [12]): Active
Activity (Mus musculus [13]): 3.85 U/mg
